The structures appear in SMILES notation. Values joined by “and” are separate entries in the source; they are usually repeats but may differ in a detail not shown here. Identical values can stand only once.

Data set [1] deals with P. falciparum 3D7 parasites. As to the kind of experiment: P. falciparum 3D7 asexual-stage parasite LDH viability assay. It is filed as cell-based, Plasmodium falciparum.
The nature of data set [2]: Liver microsome stability, mouse. The conditions noted are these: pooled mouse liver microsomes. Type of data set: in vitro ADME. The procedure, abridged: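 Test compound (1 μM, phosphate buffer) was incubated with pooled mouse liver microsomes (0.5 mg/mL) at 37 °C, with and without an NADPH regeneration system, sampling at 0, 5, 20, 30, 45 and 60 min. Run in duplicate.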
On the technique in general: Microsomes from liver hold many membrane-bound enzymes, among them those of drug oxidation.

Data set [3] is described as follows: Hepatocyte stability, rat. As to conditions: pooled rat hepatocytes. It is filed as in vitro ADME. A digest of the protocol: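 Test compound (1 μM) in Krebs–Henseleit buffer was incubated with pooled rat hepatocytes (1 × 10^6 cells/mL) at 37 °C, 5% CO2, with samples from 0 to 90 min. Reactions were quenched with ice-cold acetonitrile and centrifuged, and supernatants were analysed by LC–MS/MS. Half-life and CLint were derived from parent remaining. Run in duplicate.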

Another data set can be described thus: LogD at pH 7.4. It is filed as physicochemical. As to conditions: 1-octanol/phosphate-buffered saline (1:1, v/v).
Another data set relates to Pf Dd2 parental line. As to the kind of experiment: 3H-hypoxanthine 72 h assay, Dd2 parental line. Type of data set: cell-based. As to conditions: Plasmodium falciparum, DD2, read-out: Pf Dd2 EC50, Dd2 parental line, 3H-hypoxanthine 72 h; average of two experiments.
Data set [4] concerns Pf Dd2 strain with an I22L mutation in the Qi site cyt b. As to the kind of experiment: 3H-hypoxanthine 72 h assay, Dd2 cyt b. It is filed as cell-based, Plasmodium falciparum. The procedure, abridged: (§1)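 Asexual blood-stage parasites in hypoxanthine-free RPMI 1640 with HEPES, NaHCO3, neomycin (100 μg/mL) and Albumax II (5 g/L). Infected blood (0.3% parasitemia, 2.5% hematocrit) was exposed to a 10-point serial dilution at 37 °C under 93% N2/4% CO2/3% O2. After 48 h, [3H]-hypoxanthine (0.5 μCi/well) was added for 24 h more. Scintillation cpm were normalised to untreated controls, and logit regression gave values as means of two experiments.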

Data set [5] concerns Pf SB1-A6 strain with a CNV (∼2-fold) and a C276F mutation in DHODH. As to the kind of experiment: SB1-A6 asexual-stage assay. Type of data set: cell-based. As to conditions: Plasmodium falciparum, 72 h, read-out: SB1-A6 EC50. A digest of the protocol: (§2)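 Parasites were sorbitol-synchronised one cycle before setup. Ring stages at 0.5% parasitemia and 2% hematocrit were plated onto twofold compound dilutions and incubated at 37 °C for 72 h. Cells were fixed in 0.25% glutaraldehyde (RT, 30 min), stained with 2.5× SYBR Green (37 °C, 30 min) and counted by flow cytometry. EC50 is the average of three independent experiments.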

In data set [6] the test system is Pf Dd2 expressing ScDHODH. As to the kind of experiment: ScDHODH asexual-stage assay. As to conditions: Plasmodium falciparum, DD2, 72 h, read-out: Dd2 ScDHODH EC50. It is filed as cell-based. A digest of the protocol: as §2
A further data set concerns K1. The experiment in a line: 3H-hypoxanthine 72 h assay, K1. It is filed as cell-based. The conditions noted are these: Plasmodium falciparum, K1, read-out: Pf multidrug-resistant strain EC50 K1.
The next data set deals with NF54. The experiment in a line: 3H-hypoxanthine 72 h assay, NF54. Type of data set: cell-based. As to conditions: Plasmodium falciparum, NF54, read-out: Pf multidrug-resistant strain EC50 NF54.
A further data set deals with RF12. The experiment in a line: 3H-hypoxanthine 72 h assay, RF12. Type of data set: cell-based. The conditions noted are these: Plasmodium falciparum, read-out: Pf multidrug-resistant strain EC50 RF12.
The next data set relates to 7G8. The experiment in a line: 3H-hypoxanthine 72 h assay, 7G8. Type of data set: cell-based. The conditions noted are these: Plasmodium falciparum, 7G8, read-out: Pf multidrug-resistant strain EC50 7G8.
Data set [7] has as its system mitochondrial electron transport chain of P. falciparum 3D7 asexual parasites. As to the kind of experiment: ETC biosensor / oxygen consumption rate. Type of data set: cell-based, Plasmodium falciparum. The conditions noted are these: for OCR upon addition of TMPD: after compound (5 μM), TMPD (cytochrome c electron donor) added; for effect on malate-dependent oxygen consumption rate (OCR): compounds at 5 μM, malate as the energy source. The procedure, abridged:
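Magnet-purified trophozoite-infected RBCs were saponin-released (0.05%, 37 °C, 3 min) and washed. Parasites were suspended in MAS buffer with 25 mM malate and 0.002% digitonin and seeded at 5 × 10^6 per Cell-Tak-coated well (800g, 10 min). Seahorse XFe96 OCR was read at baseline, after test compound (5 μM final), after TMPD (0.2 mM) with ascorbate (2 mM), then after NaN3 (10 mM). Each cycle was 20 s mix, 1 min wait, 2.5 min measure.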

Data set [8] relates to P. falciparum NF54 female gametes. As to the kind of experiment: Dual gamete formation assay. Type of data set: cell-based. As to conditions: Plasmodium falciparum, NF54, read-out: female gamete EC50. The procedure, abridged:
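Stage V NF54 gametocyte cultures with >0.2% exflagellation were diluted to 12.5 million cells/mL in gametocyte medium containing 10% human serum and no Albumax. They were dispensed warm (625,000 cells/well) onto the test compound. After ookinete medium was added, plates went to 4 °C for 4 min and then 28 °C for 5 min, followed by 24 h at 28 °C in the dark. Female gametes (Pfs25) were scored from one fluorescence image per well.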

For the next data set, the system named is P. berghei EEFs. As to the kind of experiment: Exoerythrocytic stage assay. Type of data set: cell-based. The conditions noted are these: Plasmodium berghei, 48 h, read-out: Pb liver stage EEFs EC50 (SD).
A further data set has as its system HepG2. The experiment in a line: HepG2 host cell viability in the liver stage panel. It is filed as cell-based. As to conditions: Homo sapiens, HepG2, 48 h, read-out: HepG2 EC50 (liver stage).
The subject of data set [9] is P. berghei ANKA parasites expressing GFP. The experiment in a line: Peter's 4 day P. berghei mouse model. It is filed as in vivo. As to conditions: 20 mg/kg p.o. q.d. days 0-3. A digest of the protocol:
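Swiss mice (four per group) were infected IV with 1 × 10^7 P. berghei ANKA GFPcon-infected erythrocytes from donor mice. Dosing was oral once daily for 4 days, starting 2 h post-infection: test compound at 20 mg/kg in 20% DMSO/60% propylene glycol/20% water, or chloroquine at 10 mg/kg in water. Day-4 parasitemia was measured as GFP+ cells per 100,000 events and by Giemsa smears, with reduction calculated against vehicle.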

Data set [10] in a line: Plasma bioanalysis in the P. berghei mouse model. Type of data set: in vivo. As to conditions: 20 mg/kg oral. A digest of the protocol: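 Blood was sampled from P. berghei-infected mice at 2, 6 and 22 h after the first oral 20 mg/kg dose. Plasma compound concentrations were quantified by LCMS.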
The test system of data set [11] is drug-resistant P. falciparum strains. As to the kind of experiment: Profiling against a selection of multidrug-resistant parasites. It is filed as cell-based, Plasmodium falciparum. A digest of the protocol:
as §1

Data set [12] relates to 41 resistant 3D7 P. falciparum populations (V259L cyt b Qo site mutation). The experiment in a line: LDH growth assay against 41 resistant populations. It is filed as cell-based. The conditions noted are these: Plasmodium falciparum, 3D7, read-out: EC50 against all three populations. The procedure, abridged: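 Three 3D7 clonal populations were selected by exposure to test compound starting at 2 × EC50, monitored by Giemsa smears and stepped up after recovery. Synchronised ring-stage parasites were then grown 72 h on predispensed compound in RPMI/AlbuMAX and frozen at −80 °C overnight. LDH activity was read with APAD/NBT absorbance at 650 nm.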

Data set [13] is described as follows: Liver microsome stability, human. It is filed as in vitro ADME.
Data set [14] is described as follows: Kinetic aqueous solubility. As to conditions: kinetic in PBS. It is filed as physicochemical. A digest of the protocol: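 Miniaturised shake flask: test compound (200 μM) in PBS pH 7.4 was shaken at 600 rpm, 25 °C for 2 h, filtered, and the filtrate half-diluted in acetonitrile. Run in duplicate.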

As to `CCn1cc(-c2nc(C)no2)c(=O)c2cc(F)c(N3CCC(C)CC3)cc21` [Compound 17, 1-Ethyl-6-fluoro-3-(3-methyl-1,2,4-oxadiazol-5-yl)-7-(4-methyl-1-piperidyl)quinolin-4-one], the “in vitro EC99” value in data set [1] is 0.030 µM. Besides, the intrinsic clearance (microsomal CLint) (in general, the rate of metabolic loss divided by the concentration) at 1 μM in [2] amounted to 16.2 µL/min/mg. Besides, the intrinsic metabolic clearance (hepatocyte CLint) – broadly, the capacity of the preparation to metabolise the compound, expressed as a volume cleared per time – at 1 μM in data set [3] was found to be 53.8 µL/min/1e6 cells. The log distribution coefficient (logD) – broadly, the decadic logarithm of the distribution of all forms, ionised or not, between an organic phase and buffer at a given pH – at 2 h in “LogD at pH 7.4” is 2.6. Further, the EC50 (as a rule, the concentration needed to bring the measured effect to its halfway point) is 10 nM in the data set with Pf Dd2 parental line; 1800 nM in data set [5]; 1700 nM in data set [6]; 9 nM in the data set on K1; 12 nM with NF54; 6 nM in the data set with RF12. Moreover, the EC50 is 9 nM with 7G8, above 25000 nM in data set [8], below 1 nM in the data set on P. berghei EEFs and above 50000 nM with HepG2. Besides, in data set [4], the “difference in sensitivity between the ELQ-300 resistant Dd2 strain and the Dd2 parental strain” value is on record as “no difference in sensitivity”. Further, the “OCR upon addition of TMPD” value in data set [7] is given as “rescued”. In [7], the “effect on malate-dependent oxygen consumption rate (OCR)” value is given as “significantly reduce the OCR”. Besides, the “% parasitemia” value in data set [9] (average for four mice on day 4) turned out to be 8.1%. In addition, the “% reduction in parasitemia” value in [9] (versus the vehicle control, four mice, day 4) is 56% and 56.2%. The absorption result in data set [10] is reported as “moderate absorption”. Also, in data set [10] (after dose 1), the “time for which total plasma concentration exceeds the in vitro EC99” value is reported as “approximately 12 h”. In addition, the “potency against each drug-resistant strain compared to the Dd2 and NF54 wild-type parasites” value in [11] is “equipotent”.
As for `CCn1cc(-c2nc(C)no2)c(=O)c2cc(F)c(N3CCC(Cc4ccccc4)CC3)cc21` [Compound 41, 7-(4-Benzyl-1-piperidyl)-1-ethyl-6-fluoro-3-(3-methyl-1,2,4-oxadiazol-5-yl)quinolin-4-one], the “fold more potent than 17” value in [1] (3D7 parasite EC50 compared to 17) came out at 2 fold. For the same compound, the microsomal CLint at 1 μM in [2] turned out to be 44.1 µL/min/mg. For the same compound, the hepatocyte CLint at 1 μM in data set [3] was found to be 24.7 µL/min/1e6 cells. This compound displayed a logD at 2 h in the data set “LogD at pH 7.4” of 4.2. Moreover, the concentration giving a half-maximal response (EC50) was around 800 nM in data set [12]; 4 nM in the data set with Pf Dd2 parental line; 480 nM in data set [5]; 860 nM in data set [6]; 5 nM with K1; 5 nM in the data set on NF54. Moreover, the EC50 worked out at 2 nM in the data set with RF12 and 3 nM in the data set with 7G8. Besides, the “difference in sensitivity between the ELQ-300 resistant Dd2 strain and the Dd2 parental strain” value in data set [4] was “no difference in sensitivity”. The “OCR upon addition of TMPD” value in [7] is given as “rescued”. Further, the “effect on malate-dependent oxygen consumption rate (OCR)” value in [7] was “significantly reduce the OCR”. For the same compound, the “potency against each drug-resistant strain compared to the Dd2 and NF54 wild-type parasites” value in data set [11] is given as “equipotent”.
Take `CCOC(=O)c1cn(CC)c2cc(N3CCC(C)CC3)c(F)cc2c1=O` [Compound 21, Ethyl 1-Ethyl-6-fluoro-7-(4-methyl-1-piperidyl)-4-oxo-quinoline-3-carboxylate]: the “liver microsomes human CLint” value in data set [13] was found to be 205.2 µL/min/mg. This compound yielded a hepatocyte CLint at 1 μM in [3] above 92.4 µL/min/1e6 cells. Moreover, the “aqueous solubility pH 7.4” value in [14] is 22.9 μM. The pH-dependent lipophilicity (logD) at 2 h in “LogD at pH 7.4” was 3.2. Also, the EC50 in the data set on Pf Dd2 parental line was 55 nM; in the data set on K1, 48 nM; in the data set with NF54 it was 65 nM; in the data set on RF12 it was 20 nM; with 7G8, 38 nM; in data set [8], above 25000 nM. Also, the concentration giving a half-maximal response (EC50) in the data set with P. berghei EEFs was 24 nM; in the data set with HepG2, above 50000 nM. Further, the “potency against each drug-resistant strain compared to the Dd2 and NF54 wild-type parasites” value in [11] is “equipotent”.

These data come from PMC10012268 (ACS Infectious Diseases, 2023).
